Laboratory results published in ChEMBL document CHEMBL1123146, “Design, synthesis, and evaluation of omega-iodovinyl- and omega-iodoalkyl-substituted methyl-branched long-chain fatty acids” (J Med Chem, 1985).

What was measured:
Rattus norvegicus [1] = test: Concentration was measured in liver tissue of unfasted Fischer 344 rats administered intravenously after 5 minute (radiolabeled with [125I]-; type: ADME, organism-based; conditions: in vivo, iv, 5 min
Method in brief: (§1)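 Female Fischer 344 rats, 10-12 weeks old, 170-200 g, with food and water ad libitum. The 125I-fatty acid was taken up in ethanol, added dropwise to stirred 6% BSA at ~40 °C (final ethanol 10%), filtered, and given as 0.5 mL via lateral tail vein under ether anesthesia. Rats were killed by cervical fracture; blood was taken by cardiac puncture. Organs were rinsed, blotted, weighed and gamma-counted against injectate standards to give %ID/g. Five rats per time point.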

Rattus norvegicus [2] = test: Concentration was measured in kidney tissue of unfasted Fischer 344 rats administered intravenously after 2 minute (radiolabeled with [125I]-; type: ADME, organism-based; conditions: in vivo, iv, 2 min; method in brief: as §1
Rattus norvegicus [3] = test: Concentration was measured in kidney tissue of unfasted Fischer 344 rats administered intravenously after 10 minute (radiolabeled with [125I]-; type: ADME, organism-based; conditions: in vivo, iv, 10 min; method in brief: as §1
Rattus norvegicus [4] = test: Concentration was measured in blood tissue of unfasted Fischer 344 rats administered intravenously after 2 minute (radiolabeled with [125I]-; type: ADME, organism-based; conditions: in vivo, iv, 2 min; method in brief: as §1
Rattus norvegicus [5] = test: Concentration was measured in lungs tissue of unfasted Fischer 344 rats administered intravenously after 2 minute (radiolabeled with [125I]-; type: ADME, organism-based, Lung; conditions: in vivo, iv, 2 min; method in brief: as §1
Rattus norvegicus [6] = test: Concentration was measured in heart tissue of unfasted Fischer 344 rats administered intravenously after 60 minute (radiolabeled with [125I]-; type: ADME, organism-based; conditions: in vivo, iv, 1 h; method in brief: as §1
Rattus norvegicus [7] = test: Concentration was measured in heart tissue of unfasted Fischer 344 rats administered intravenously after 5 minute (radiolabeled with [125I]-; type: ADME, organism-based; conditions: in vivo, iv, 5 min; method in brief: as §1
Rattus norvegicus [8] = test: Concentration was measured in kidney tissue of unfasted Fischer 344 rats administered intravenously after 60 minute (radiolabeled with [125I]-; type: ADME, organism-based; conditions: in vivo, iv, 1 h; method in brief: as §1
Rattus norvegicus [9] = test: Concentration was measured in lungs tissue of unfasted Fischer 344 rats administered intravenously after 10 minute (radiolabeled with [125I]-; type: ADME, organism-based, Lung; conditions: in vivo, iv, 10 min; method in brief: as §1
Rattus norvegicus [10] = test: Concentration was measured in mean heart/blood tissue of unfasted Fischer 344 rats administered intravenously after 10 minute (radiolabeled with [125I]-; type: ADME, organism-based; conditions: iv, 10 min
Method in brief: (§2)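 Female Fischer 344 rats, five per time point, each given 11 μCi of the ¹²⁵I-labeled fatty acid (~269 mCi/mmol) via a lateral tail vein in 0.5 mL of 6% BSA (10% ethanol) under ether anesthesia. Blood was drawn by cardiac puncture; organs were rinsed, weighed and gamma-counted against injectate standards. Output is % injected dose/g and mean heart/blood ratio.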

Rattus norvegicus [11] = test: Concentration was measured in thyroid tissue of unfasted Fischer 344 rats administered intravenously after 60 minute (radiolabeled with [125I]-; type: ADME, organism-based, Thyroid gland; conditions: in vivo, iv, 1 h
Method in brief: (§3)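 Female Fischer 344 rats, 10–12 weeks old (170–200 g), with food and water ad libitum, five per time point. The radioiodinated fatty acid was dissolved in ethanol, added to 6% BSA at ~40 °C (final 10% ethanol), filtered, and injected into a lateral tail vein (0.5 mL) under ether anesthesia. Blood was taken by cardiac puncture; organs were rinsed, blotted, weighed and gamma-counted against injectate standards. Output is % injected dose/g.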

Rattus norvegicus [12] = test: Concentration was measured in blood tissue of unfasted Fischer 344 rats administered intravenously after 60 minute (radiolabeled with [125I]-; type: ADME, organism-based; conditions: in vivo, iv, 1 h; method in brief: as §1
Rattus norvegicus [13] = test: Concentration was measured in thyroid tissue of unfasted Fischer 344 rats administered intravenously after 2 minute (radiolabeled with [125I]-; type: ADME, organism-based, Thyroid gland; conditions: in vivo, iv, 2 min; method in brief: as §3
Rattus norvegicus [14] = test: Concentration was measured in mean heart/blood tissue of unfasted Fischer 344 rats administered intravenously after 2 minute (radiolabeled with [125I]-; type: ADME, organism-based; conditions: in vivo, iv, 2 min
Rattus norvegicus [15] = test: Concentration was measured in lungs tissue of unfasted Fischer 344 rats administered intravenously after 5 minute (radiolabeled with [125I]-; type: ADME, organism-based, Lung; conditions: in vivo, iv, 5 min; method in brief: as §1
Rattus norvegicus [16] = test: Concentration was measured in blood tissue of unfasted Fischer 344 rats administered intravenously after 10 minute (radiolabeled with [125I]-; type: ADME, organism-based; conditions: in vivo, iv, 10 min; method in brief: as §1
Rattus norvegicus [17] = test: Concentration was measured in liver tissue f unfasted Fischer 344 rats administered intravenously after 10 minute (radiolabeled with [125I]-; type: ADME, organism-based; conditions: in vivo, iv, 10 min; method in brief: as §1
Rattus norvegicus [18] = test: Concentration was measured in mean heart/blood tissue of fasted Fischer 344 rats administered intravenously after 60 minute (radiolabeled with [125I]-; conditions: in vivo, iv, 1 h
Rattus norvegicus [19] = test: Concentration was measured in thyroid tissue of unfasted Fischer 344 rats administered intravenously after 10 minute (radiolabeled with [125I]-; type: ADME, organism-based, Thyroid gland; conditions: in vivo, iv, 10 min; method in brief: as §2
Rattus norvegicus [20] = test: Concentration was measured in kidney tissue of unfasted Fischer 344 rats administered intravenously after 5 minute (radiolabeled with [125I]-; type: ADME, organism-based; conditions: in vivo, iv, 5 min; method in brief: as §1
Rattus norvegicus [21] = test: Concentration was measured in heart tissue of unfasted Fischer 344 rats administered intravenously after 10 min (radiolabeled with [125I]-; type: ADME, organism-based; conditions: in vivo, iv; method in brief: as §1
Rattus norvegicus [22] = test: Concentration was measured in lungs tissue of unfasted Fischer 344 rats administered intravenously after 60 minute (radiolabeled with [125I]-; type: ADME, organism-based, Lung; conditions: in vivo, iv, 1 h; method in brief: as §1
Rattus norvegicus [23] = test: Concentration was measured in heart tissue of unfasted Fischer 344 rats administered intravenously after 2 minute (radiolabeled with [125I]-; type: ADME, organism-based; conditions: in vivo, iv, 2 min; method in brief: as §1
Rattus norvegicus [24] = test: Concentration was measured in liver tissue of unfasted Fischer 344 rats administered intravenously after 60 minute (radiolabeled with [125I]-; type: ADME, organism-based; conditions: in vivo, iv, 1 h; method in brief: as §1
Rattus norvegicus [25] = test: Concentration was measured in blood tissue of unfasted Fischer 344 rats administered intravenously after 5 minute (radiolabeled with [125I]-; type: ADME, organism-based; conditions: in vivo, iv, 5 min; method in brief: as §1
Rattus norvegicus [26] = species: Rattus norvegicus; test: Specific activity was determined with radioiodinated iodine-125; type: functional
Rattus norvegicus [27] = test: Concentration was measured in mean heart/blood tissue of fasted Fischer 344 rats administered intravenously after 5 minute (radiolabeled with [125I]-; conditions: in vivo, iv, 5 min
Rattus norvegicus [28] = test: Concentration was measured in liver tissue of unfasted Fischer 344 rats administered intravenously after 2 minute (radiolabeled with [125I]-; type: ADME, organism-based; conditions: in vivo, iv, 2 min; method in brief: as §1
Rattus norvegicus [29] = test: Concentration was measured in thyroid tissue of unfasted Fischer 344 rats administered intravenously after 5 minute (radiolabeled with [125I]-; type: ADME, organism-based, Thyroid gland; conditions: in vivo, iv, 5 min; method in brief: as §3

`CC(CCCCCCCCCCCCCCI)CC(=O)O` (centres undefined) was tested, and the Distribution (Rattus norvegicus [1]) was 2.5%, the Distribution (Rattus norvegicus [2]) was 1.35% and the Distribution (Rattus norvegicus [3]) was 0.96%. For the same compound, the Distribution (Rattus norvegicus [4]) was 2.47%, the Distribution (Rattus norvegicus [5]) was 1.75% and the Distribution (Rattus norvegicus [6]) was 0.95%. For the same compound, the Distribution (Rattus norvegicus [7]) was 1.93%, the Distribution (Rattus norvegicus [8]) was 0.59% and the Distribution (Rattus norvegicus [9]) was 1.16%. For the same compound, the Distribution (Rattus norvegicus [10]) was 1.35%, the Distribution (Rattus norvegicus [11]) was 217% and the Distribution (Rattus norvegicus [12]) was 0.72%. It also gave a Distribution (Rattus norvegicus [13]) of 22.5%, a Distribution (Rattus norvegicus [14]) of 1.09% and a Distribution (Rattus norvegicus [15]) of 1.03%. The Distribution (Rattus norvegicus [16]) was 1.31%, the Distribution (Rattus norvegicus [17]) was 2.54% and the Distribution (Rattus norvegicus [18]) was 1.32%. For the same compound, the Distribution (Rattus norvegicus [19]) was 43.3%, the Distribution (Rattus norvegicus [20]) was 1.06% and the Distribution (Rattus norvegicus [21]) was 1.77%. It also gave a Distribution (Rattus norvegicus [22]) of 0.68%, a Distribution (Rattus norvegicus [23]) of 2.68% and a Distribution (Rattus norvegicus [24]) of 0.95%. The Distribution (Rattus norvegicus [25]) was 1.43%, the Specific activity (Rattus norvegicus [26]) was 0.269 Ci mM-1 and the Distribution (Rattus norvegicus [27]) was 1.35%. It also gave a Distribution (Rattus norvegicus [28]) of 3.93% and a Distribution (Rattus norvegicus [29]) of 30.2%.
